Reference: ChEMBL document CHEMBL1121870, “Potential radiosensitizing agents. 2. Synthesis and biological activity of derivatives of dinitroimidazole with oxiranes” (1981)

Columns and labels:
Assay type in all cases: functional
[1] = Radiosensitizing effectivity evaluated as its ability to sensitize hypoxic Chinese hamster cells (V-79) towards ionizing radiation at 0.5 mM
Summary of the method: (§1)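 Asynchronous V-79 monolayers in MEM with 15% fetal calf serum were exposed to drug at the maximum nontoxic level (1 mM or less). Cultures were made hypoxic by flushing with 95% N2/5% CO2 and irradiated at 400–3000 rad. Full survival curves were obtained, and the enhancement ratio was calculated as D0 of hypoxic controls divided by D0 of hypoxic drug-treated cells.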

Cricetinae gen. sp. = assay: Concentration needed to achieve 50% kill of chinese hamster cells under oxygenated conditions on exposure for 2 hours; settings: in Cricetulus griseus, read-out: ED50 (the source's name)
Summary of the method: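 V-79 Chinese hamster monolayers in MEM with 15% fetal calf serum; ~200 cells plated, attached 2 h, then exposed to a range of drug concentrations for 2 h at 37 °C in air. Drug medium was replaced with fresh medium and cells incubated 6 days at 37 °C in 95% air/5% CO2. Colony formation was scored and the concentration giving 50% kill determined.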

[2] = Radiosensitizing effectivity evaluated as its ability to sensitize hypoxic Chinese hamster cells (V-79) towards ionizing radiation at 0.1 mM; summary of the method: as §1
[3] = Radiosensitizing effectivity evaluated as its ability to sensitize hypoxic Chinese hamster cells (V-79) towards ionizing radiation at 1 mM; summary of the method: as §1
[4] = Radiosensitizing effectivity evaluated as its ability to sensitize hypoxic Chinese hamster cells (V-79) towards ionizing radiation at 0.25 mM; summary of the method: as §1

| Structure (SMILES) | Enhancement ratio [1] | EC50 (Cricetinae gen. sp.) [µM] | Enhancement ratio [2] | Enhancement ratio [3] | Enhancement ratio [4] |
| --- | --- | --- | --- | --- | --- |
| CC1Cn2c([N+](=O)[O-])cnc2O1 (centres undefined) | 1.1 | 620 |  |  |  |
| CC1Cn2cc([N+](=O)[O-])nc2O1 (centres undefined) |  | 1500 | 1.2 |  |  |
| O=[N+]([O-])c1cn2c(n1)OC(CO)C2 (centres undefined) |  | 2800 |  | 1 |  |
| O=[N+]([O-])c1cn2c(n1)OC(CCl)C2 (centres undefined) |  | 1300 | 1.1 |  |  |
| COCC1Cn2cc([N+](=O)[O-])nc2O1 (centres undefined) |  | 1500 | 1.1 |  |  |
| COCC(O)Cn1cc([N+](=O)[O-])nc1[N+](=O)[O-] (centres undefined) | 2.1 | 2200 | 1.8 |  |  |
| O=[N+]([O-])c1cnc2n1CC(CCl)O2 (centres undefined) | 1.1 | 610 |  |  |  |
| COCC1Cn2c([N+](=O)[O-])cnc2O1 (centres undefined) |  | 680 |  | 1 |  |
| O=[N+]([O-])c1cnc2n1CCO2 |  | 1000 |  |  | 1.6 |
